Laboratory results taken from ChEMBL document CHEMBL1687925, “Structure-activity relationships of cycloalkylamide derivatives as inhibitors of the soluble epoxide hydrolase” (J Med Chem, 2011).
Values after ≈ are worked out from the molar mass of the structure shown.

What was measured:
[1] = Inhibition of human soluble epoxide […] using fluorescent CMNPC as substrate after 10 mins by fluorometric assay
Procedure, shortened: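 Recombinant human sEH, expressed in Sf9 cells via baculovirus with a His tag that was later removed, purified by metal-affinity and anion-exchange chromatography. Enzyme at 1 nM final, preincubated with inhibitor 10 min at 30 °C in 25 mM Bis-Tris/HCl pH 7.0. CMNPC then added at 5 μM. 6-Methoxy-2-naphthaldehyde fluorescence (ex 330/em 465 nm) followed for 10 min. IC50 by regression of at least six points; mean of three runs.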

[2] = Aqueous solubility of the compound in […] phosphate buffer at pH 7.4; format: physicochemical
Procedure, shortened: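 Light-scattering method at 25± 1.5 °C. Compound in DMSO was added at varying concentrations to 0.1 M sodium phosphate, pH 7.4, at 5:95 (v/v) DMSO:buffer. Insolubility was read as the rise in turbidity, measured as optical density at 650 nm.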

[3] = Aqueous solubility of the compound in […] phosphate buffer at pH 7.4 relative to AUDA; format: physicochemical

IC50 [1] | solubility [2] | fold change (FC) [3] | Compound
> 1000 nM |  |  | O=C(NCCCc1ccccc1)C1(c2ccccc2)CC1
222 nM |  |  | O=C(NCCCc1ccccc1)C1CC=CCC1 (stereo unspecified)
> 1000 nM |  |  | O=C1CCC(C(=O)NCCCc2ccccc2)CC1
230 nM |  |  | O=C(NCCc1ccccc1)C12CC3CC(CC(C3)C1)C2
9.1 nM | 125 µM (≈ 40.9 µg/mL) | 2 | COC(=O)c1ccc(CNC(=O)C23CC4CC(CC(C4)C2)C3)cc1
> 1000 nM |  |  | COC(=O)C1C2C=CC(C2)C1C(=O)NCCCc1ccccc1 (stereo unspecified)
58 nM |  |  | CC(C)(C)C1CCC(C(=O)NCCCc2ccccc2)CC1 (stereo unspecified)
288 nM |  |  | O=C(NCCCc1ccccc1)[C@@H]1C[C@H]1c1ccccc1 (relative stereo)
243 nM |  |  | O=C(NCCCc1ccccc1)C1CCC(CO)CC1 (stereo unspecified)
2.4 nM | 15 µM (≈ 5.24 µg/mL) |  | COC(=O)c1ccc(CNC(=O)c2ccc3cc(OC)ccc3c2)cc1
235 nM |  |  | O=C(NCCCc1ccccc1)C1CCCCC1
> 1000 nM |  |  | O=C(NCCCc1ccccc1)C1(c2ccccc2)CCCC1
6.6 nM | 31 µM (≈ 9.9 µg/mL) |  | COC(=O)c1ccc(CNC(=O)c2ccc3ccccc3c2)cc1
> 1000 nM |  |  | COC(=O)C1CCCCC1C(=O)NCCCc1ccccc1 (stereo unspecified)
101 nM |  |  | CCOC(=O)c1ccc(NC(=O)C23CC4CC(CC(C4)C2)C3)cc1
180 nM |  |  | O=C(NCCCCc1ccccc1)C12CC3CC(CC(C3)C1)C2
> 1000 nM |  |  | COc1ccc(NC(=O)C23CC4CC(CC(C4)C2)C3)cc1

IC50 [1] | solubility [2] | fold change (FC) [3] | Compound
723 nM |  |  | CN(CCCc1ccccc1)C(=O)C12CC3CC(CC(C3)C1)C2
> 1000 nM |  |  | O=C(NCCCc1ccccc1)C1CCCO1 (stereo unspecified)
 | 63 µM (≈ 24.7 µg/mL) |  | O=C(O)CCCCCCCCCCCNC(=O)NC12CC3CC(CC(C3)C1)C2
> 1000 nM |  |  | O=C(NCCCc1ccccc1)C1CCC(O)CC1 (stereo unspecified)
78 nM |  |  | COC(=O)C1CCC(C(=O)NCCCc2ccccc2)CC1 (stereo unspecified)
> 1000 nM |  |  | O=C(NCCCc1ccccc1)C1CC1
> 1000 nM |  |  | O=C(O)C1CCC(C(=O)NCCCc2ccccc2)CC1 (stereo unspecified)
1.8 nM | 31 µM (≈ 10.4 µg/mL) |  | COC(=O)c1ccc(CNC(=O)c2ccc3cc(O)ccc3c2)cc1
41 nM |  |  | O=C(NCCCc1ccccc1)C12CC3CC(CC(C3)C1)C2
> 1000 nM |  |  | O=C(NCCCc1ccccc1)C1CCCC1
> 1000 nM |  |  | O=C(NCc1ccccc1)C12CC3CC(CC(C3)C1)C2
65 nM |  |  | COC(=O)c1ccc2cc(NC(=O)C34CC5CC(CC(C5)C3)C4)ccc2c1
> 1000 nM |  |  | O=C(NCCCc1ccccc1)C1CCOCC1
64 nM |  |  | O=C(NCCCc1ccccc1)C1CCC(C(F)(F)F)CC1 (stereo unspecified)
15 nM |  |  | O=C(NCCCc1ccccc1)C1CCc2ccccc2C1 (stereo unspecified)
230 nM |  |  | COC(=O)c1ccc(CCNC(=O)C23CC4CC(CC(C4)C2)C3)cc1
2.1 nM | 125 µM (≈ 40.4 µg/mL) | 2 | COC(=O)c1ccc(CNC(=O)C2CCc3ccccc3C2)cc1 (stereo unspecified)
